From ChEMBL document CHEMBL3045504, “Activity of 1,4-benzoquinones against formosan subterranean termites (Coptotermes formosanus)” (2008)

Tests used:
Format in all cases: functional
[1] = tested on: Coptotermes formosanus; test: Termiticidal activity against Coptotermes formosanus placed on 0.1 % wt/wt compound treated filter paper assessed as termite mortality measured 21 days post compound exposure
Summary of the method: (§1)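 Treated filter paper disks moistened with 100 µL water; 20 C. formosanus workers (third instar or greater) plus 1 soldier per dish from field colonies kept on spruce, ca. 100% RH, 26.6 °C. Daily mortality scored for 3 weeks; cumulative percent mortality from four replicates, each a different colony; water-only controls; ANOVA, protected Fisher LSD (P < 0.05) after arcsine square-root transform.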

[2] = tested on: Coptotermes formosanus; test: Termiticidal activity against Coptotermes formosanus placed on 0.5 % wt/wt compound treated filter paper assessed as termite mortality measured 6 days post compound exposure; summary of the method: as §1
[3] = tested on: Coptotermes formosanus; test: Termiticidal activity against Coptotermes formosanus placed on 1 % wt/wt compound treated filter paper assessed as termite mortality measured 21 days post compound exposure
[4] = tested on: Coptotermes formosanus; test: Termiticidal activity against Coptotermes formosanus placed on 0.1 % wt/wt compound treated filter paper assessed as termite mortality measured 9 days post compound exposure; summary of the method: as §1
[5] = tested on: Coptotermes formosanus; test: Termiticidal activity against Coptotermes formosanus placed on 0.001 % wt/wt compound treated filter paper assessed as termite mortality measured 17 days post compound exposure; summary of the method: as §1
[6] = tested on: Coptotermes formosanus; test: Termiticidal activity against Coptotermes formosanus placed on 0.5 % wt/wt compound treated filter paper assessed as termite mortality measured 9 days post compound exposure; summary of the method: as §1
[7] = tested on: Coptotermes formosanus; test: Antifeedant activity against Coptotermes formosanus placed on 1 % wt/wt compound treated filter paper assessed as filter paper consumption measured 21 days post compound exposure (reference value: 15.9 +/- 10.4 mg)
[8] = tested on: Coptotermes formosanus; test: Antifeedant activity against Coptotermes formosanus placed on 0.1 % wt/wt compound treated filter paper assessed as filter paper consumption measured 21 days post compound exposure (reference value: 113.2 +/- 11.9 mg)
[9] = tested on: Coptotermes formosanus; test: Termiticidal activity against Coptotermes formosanus placed on 0.5 % wt/wt compound treated filter paper assessed as termite mortality measured 13 days post compound exposure; summary of the method: as §1
[10] = tested on: Coptotermes formosanus; test: Termiticidal activity against Coptotermes formosanus placed on 0.05 % wt/wt compound treated filter paper assessed as termite mortality measured 21 days post compound exposure; summary of the method: as §1
[11] = tested on: Coptotermes formosanus; test: Termiticidal activity against Coptotermes formosanus placed on 0.1 % wt/wt compound treated filter paper assessed as termite mortality measured 13 days post compound exposure; summary of the method: as §1
[12] = tested on: Coptotermes formosanus; test: Termiticidal activity against Coptotermes formosanus placed on 0.05 % wt/wt compound treated filter paper assessed as termite mortality measured 13 days post compound exposure; summary of the method: as §1
[13] = tested on: Coptotermes formosanus; test: Termiticidal activity against Coptotermes formosanus placed on 0.001 % wt/wt compound treated filter paper assessed as termite mortality measured 21 days post compound exposure; summary of the method: as §1
[14] = tested on: Coptotermes formosanus; test: Termiticidal activity against Coptotermes formosanus placed on 0.01 % wt/wt compound treated filter paper assessed as termite mortality measured 11 days post compound exposure; summary of the method: as §1
[15] = tested on: Coptotermes formosanus; test: Termiticidal activity against Coptotermes formosanus placed on 0.01 % wt/wt compound treated filter paper assessed as termite mortality measured 21 days post compound exposure; summary of the method: as §1
[16] = tested on: Coptotermes formosanus; test: Termiticidal activity against Coptotermes formosanus placed on 0.001 % wt/wt compound treated filter paper assessed as termite mortality measured 11 days post compound exposure; summary of the method: as §1
[17] = tested on: Coptotermes formosanus; test: Termiticidal activity against Coptotermes formosanus placed on 0.1 % wt/wt compound treated filter paper assessed as termite mortality measured 17 days post compound exposure; summary of the method: as §1
[18] = tested on: Coptotermes formosanus; test: Termiticidal activity against Coptotermes formosanus placed on 0.01 % wt/wt compound treated filter paper assessed as termite mortality measured 17 days post compound exposure; summary of the method: as §1
[19] = tested on: Coptotermes formosanus; test: Antifeedant activity against Coptotermes formosanus placed on 0.001 % wt/wt compound treated filter paper assessed as filter paper consumption measured 21 days post compound exposure (reference value: 113.2 +/- 11.9 mg)
[20] = tested on: Coptotermes formosanus; test: Termiticidal activity against Coptotermes formosanus placed on 0.05 % wt/wt compound treated filter paper assessed as termite mortality measured 17 days post compound exposure; summary of the method: as §1
[21] = tested on: Coptotermes formosanus; test: Termiticidal activity against Coptotermes formosanus placed on 0.05 % wt/wt compound treated filter paper assessed as termite mortality measured 6 days post compound exposure; summary of the method: as §1
[22] = tested on: Coptotermes formosanus; test: Antifeedant activity against Coptotermes formosanus placed on 0.01 % wt/wt compound treated filter paper assessed as filter paper consumption measured 21 days post compound exposure (reference value: 113.2 +/- 11.9 mg)
[23] = tested on: Coptotermes formosanus; test: Antifeedant activity against Coptotermes formosanus placed on 0.5 % wt/wt compound treated filter paper assessed as filter paper consumption measured 21 days post compound exposure (reference value: 113.2 +/- 11.9 mg)
[24] = tested on: Coptotermes formosanus; test: Termiticidal activity against Coptotermes formosanus placed on 0.001 % wt/wt compound treated filter paper assessed as termite mortality measured 13 days post compound exposure; summary of the method: as §1
[25] = tested on: Coptotermes formosanus; test: Termiticidal activity against Coptotermes formosanus placed on 0.1 % wt/wt compound treated filter paper assessed as termite mortality measured 6 days post compound exposure; summary of the method: as §1
[26] = tested on: Coptotermes formosanus; test: Termiticidal activity against Coptotermes formosanus placed on 1 % wt/wt compound treated filter paper assessed as termite mortality measured 3 days post compound exposure
[27] = tested on: Coptotermes formosanus; test: Termiticidal activity against Coptotermes formosanus placed on 0.001 % wt/wt compound treated filter paper assessed as termite mortality measured 6 days post compound exposure; summary of the method: as §1
[28] = tested on: Coptotermes formosanus; test: Termiticidal activity against Coptotermes formosanus placed on 0.1 % wt/wt compound treated filter paper assessed as termite mortality measured 11 days post compound exposure; summary of the method: as §1
[29] = tested on: Coptotermes formosanus; test: Termiticidal activity against Coptotermes formosanus placed on 0.01 % wt/wt compound treated filter paper assessed as termite mortality measured 6 days post compound exposure; summary of the method: as §1
[30] = tested on: Coptotermes formosanus; test: Termiticidal activity against Coptotermes formosanus placed on 0.5 % wt/wt compound treated filter paper assessed as termite mortality measured 17 days post compound exposure; summary of the method: as §1
[31] = tested on: Coptotermes formosanus; test: Termiticidal activity against Coptotermes formosanus placed on 0.01 % wt/wt compound treated filter paper assessed as termite mortality measured 13 days post compound exposure; summary of the method: as §1
[32] = tested on: Coptotermes formosanus; test: Termiticidal activity against Coptotermes formosanus placed on 0.5 % wt/wt compound treated filter paper assessed as termite mortality measured 21 days post compound exposure; summary of the method: as §1
[33] = tested on: Coptotermes formosanus; test: Termiticidal activity against Coptotermes formosanus placed on 0.01 % wt/wt compound treated filter paper assessed as termite mortality measured 9 days post compound exposure; summary of the method: as §1
[34] = tested on: Coptotermes formosanus; test: Termiticidal activity against Coptotermes formosanus placed on 1 % wt/wt compound treated filter paper assessed as termite mortality measured 11 days post compound exposure
[35] = tested on: Coptotermes formosanus; test: Termiticidal activity against Coptotermes formosanus placed on 0.05 % wt/wt compound treated filter paper assessed as termite mortality measured 9 days post compound exposure; summary of the method: as §1
[36] = tested on: Coptotermes formosanus; test: Termiticidal activity against Coptotermes formosanus placed on 0.5 % wt/wt compound treated filter paper assessed as termite mortality measured 11 days post compound exposure; summary of the method: as §1
[37] = tested on: Coptotermes formosanus; test: Termiticidal activity against Coptotermes formosanus placed on 0.05 % wt/wt compound treated filter paper assessed as termite mortality measured 11 days post compound exposure; summary of the method: as §1
[38] = tested on: Coptotermes formosanus; test: Antifeedant activity against Coptotermes formosanus placed on 0.05 % wt/wt compound treated filter paper assessed as filter paper consumption measured 21 days post compound exposure (reference value: 113.2 +/- 11.9 mg)
[39] = tested on: Coptotermes formosanus; test: Termiticidal activity against Coptotermes formosanus placed on 0.001 % wt/wt compound treated filter paper assessed as termite mortality measured 9 days post compound exposure; summary of the method: as §1
[40] = tested on: Coptotermes formosanus; test: Antifeedant activity against Coptotermes formosanus placed on 0.01 % wt/wt compound treated filter paper assessed as filter paper consumption measured 21 days post compound exposure (reference value: 78.2 +/- 26.7 mg)
[41] = tested on: Coptotermes formosanus; test: Antifeedant activity against Coptotermes formosanus placed on 0.05 % wt/wt compound treated filter paper assessed as filter paper consumption measured 21 days post compound exposure (reference value: 78.2 +/- 26.7 mg)
[42] = tested on: Coptotermes formosanus; test: Antifeedant activity against Coptotermes formosanus placed on 0.5 % wt/wt compound treated filter paper assessed as filter paper consumption measured 21 days post compound exposure (reference value: 78.2 +/- 26.7 mg)
[43] = tested on: Coptotermes formosanus; test: Antifeedant activity against Coptotermes formosanus placed on 0.001 % wt/wt compound treated filter paper assessed as filter paper consumption measured 21 days post compound exposure (reference value: 78.2 +/- 26.7 mg)
[44] = tested on: Coptotermes formosanus; test: Antifeedant activity against Coptotermes formosanus placed on 1 % wt/wt compound treated filter paper assessed as filter paper consumption measured 21 days post compound exposure (reference value: 85 +/- 15.1 mg)
[45] = tested on: Coptotermes formosanus; test: Antifeedant activity against Coptotermes formosanus placed on 0.1 % wt/wt compound treated filter paper assessed as filter paper consumption measured 21 days post compound exposure (reference value: 78.2 +/- 26.7 mg)
[46] = tested on: Coptotermes formosanus; test: Termiticidal activity against Coptotermes formosanus placed on 0.5 % wt/wt compound treated filter paper assessed as termite mortality measured 3 days post compound exposure; summary of the method: as §1
[47] = tested on: Coptotermes formosanus; test: Antifeedant activity against Coptotermes formosanus placed on 0.05 % wt/wt compound treated filter paper assessed as filter paper consumption measured 21 days post compound exposure (reference value: 23.6 +/- 13.6 mg)
[48] = tested on: Coptotermes formosanus; test: Antifeedant activity against Coptotermes formosanus placed on 0.01 % wt/wt compound treated filter paper assessed as filter paper consumption measured 21 days post compound exposure (reference value: 23.6 +/- 13.6 mg)
[49] = tested on: Coptotermes formosanus; test: Antifeedant activity against Coptotermes formosanus placed on 0.5 % wt/wt compound treated filter paper assessed as filter paper consumption measured 21 days post compound exposure (reference value: 23.6 +/- 13.6 mg)
[50] = tested on: Coptotermes formosanus; test: Antifeedant activity against Coptotermes formosanus placed on 0.001 % wt/wt compound treated filter paper assessed as filter paper consumption measured 21 days post compound exposure (reference value: 23.6 +/- 13.6 mg)
[51] = tested on: Coptotermes formosanus; test: Antifeedant activity against Coptotermes formosanus placed on 0.1 % wt/wt compound treated filter paper assessed as filter paper consumption measured 21 days post compound exposure (reference value: 23.6 +/- 13.6 mg)

SMILES | mortality [1] [%] | mortality [2] [%] | mortality [4] [%] | mortality [5] [%] | mortality [6] [%] | mortality [9] [%] | mortality [10] [%] | mortality [11] [%] | mortality [12] [%] | mortality [13] [%] | mortality [14] [%] | mortality [15] [%] | mortality [16] [%] | mortality [17] [%] | mortality [18] [%] | mortality [20] [%] | mortality [21] [%] | mortality [24] [%] | mortality [25] [%] | mortality [27] [%] | also measured
COC1=C(OC)C(=O)C(C)=C(C)C1=O [Aurantiogliocladin] | 0 | 0 | 0 | 0 | 0 | 0 | 5 | 0 | 0 | 0 | 0 | 1.7 | 0 | 0 | 0 | 0 | 0 | 0 | 0 | 0 | mortality [3]: 100%; Activity [7]: 0.1 mg; Activity [8]: 107.7 mg; Activity [19]: 136.2 mg; Activity [22]: 86.6 mg; Activity [23]: 52.4 mg; mortality [26]: 100%; mortality [28]: 0%; mortality [29]: 0%; mortality [30]: 0%; mortality [31]: 0%; mortality [32]: 0%; mortality [33]: 0%; mortality [34]: 100%; mortality [35]: 0%; mortality [36]: 0%; mortality [37]: 0%; Activity [38]: 48.6 mg; mortality [39]: 0%
COC1=C(OC)C(=O)C(CC=C(C)C)=C(C)C1=O [Coenzyme Q1] | 8.3 | 3.3 | 0 | 3.3 | 3.3 | 5 | 5 | 0 | 0 | 3.3 | 5 | 5 | 3.3 | 8.3 | 5 | 5 | 0 | 3.3 | 0 | 3.3 | mortality [3]: 100%; Activity [40]: 77.3 mg; Activity [41]: 98.1 mg; Activity [42]: 95.8 mg; Activity [43]: 98.5 mg; mortality [26]: 70%; mortality [28]: 0%; mortality [29]: 5%; mortality [30]: 8.3%; mortality [31]: 5%; mortality [32]: 10%; mortality [33]: 5%; mortality [34]: 100%; mortality [35]: 0%; mortality [36]: 3.3%; mortality [37]: 0%; Activity [44]: 16.9 mg; mortality [39]: 3.3%; Activity [45]: 101.6 mg
CC1=C(C)C(=O)C(Cl)=C(Cl)C1=O | 68.8 | 100 | 26.3 | 26.3 | 100 | 100 | 5 | 41.3 | 5 | 27.5 | 3.8 | 10 | 6.8 | 60 | 10 | 5 | 0 | 26.3 | 1.3 | 1.3 | mortality [46]: 100%; Activity [47]: 18.3 mg; Activity [48]: 25 mg; Activity [49]: 3.2 mg; Activity [50]: 17.5 mg; mortality [28]: 30.4%; Activity [51]: 13.1 mg; mortality [29]: 3.8%; mortality [30]: 100%; mortality [31]: 7.5%; mortality [32]: 100%; mortality [33]: 3.8%; mortality [35]: 1.3%; mortality [36]: 100%; mortality [37]: 3.4%; mortality [39]: 2.5%
